Measurements as given in ChEMBL document CHEMBL4190298, “Stereochemistry of a Second Riolozane and Other Diterpenoids from Jatropha dioica” (J Nat Prod, 2017).

Key:
[1] = Selectivity index, ratio of CC50 for African green monkey Vero cells to IC50 for HSV-1 infected in African green monkey Vero cells; type: toxicity; conditions: HSV-1 infected Vero cells, read-out: Ratio CC50/IC50
Human alphaherpesvirus 2 [2] = test: Antiviral activity against HSV-2 infected in African green monkey Vero cells assessed as inhibition of virus plaque formation; type: functional, organism-based; conditions: Human alphaherpesvirus 2, Vero
Method in brief: (§1)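 Vero cells (ATCC CRL-1586) were grown in advanced DMEM with 2% FBS at 37 °C and 5% CO2. Wells of 5×10^5 cells were infected with 100 PFU HSV-1 or HSV-2 for 1 h at 37 °C. The supernatant was then replaced with medium containing 1% DMSO, 0.32% IgG and compound at 80, 160 or 320 μM. After 72 h, cells were MeOH-fixed and Giemsa-stained. Mock and acyclovir controls; triplicate.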

[3] = Cytotoxicity against African green monkey Vero cells; type: cell-based; conditions: chlorocebus sabaeus
Method in brief: (§2)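 Vero cells (ATCC CRL-1586) were grown in advanced DMEM with 2% FBS at 37 °C and 5% CO2 and exposed to compound at 100, 200, 400, 800 or 1600 μM for 3 days. Viability was read by MTT (10 μL of 5 mg/mL stock added). CC50 is the concentration reducing viability by 50% relative to untreated cells, taken as 100%. Triplicate; mean ± SD.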

Human alphaherpesvirus 1 [4] = test: Antiviral activity against HSV-1 infected in African green monkey Vero cells assessed as inhibition of virus plaque formation; type: functional, organism-based; conditions: Human alphaherpesvirus 1, Vero; method in brief: as §1
[5] = Selectivity index, ratio of CC50 for African green monkey Vero cells to IC50 for HSV-2 infected in African green monkey Vero cells; type: toxicity; conditions: HSV-2 infected Vero cells, read-out: Ratio CC50/IC50
Human alphaherpesvirus 1 [6] = test: Antiviral activity against HSV-1 infected in African green monkey Vero cells assessed as inhibition of virus plaque formation after 72 hrs by Giemsa staining based assay; type: functional, organism-based; conditions: Human alphaherpesvirus 1, Vero; method in brief: as §1
[7] = Cytotoxicity against African green monkey Vero cells assessed as reduction in cell viability after 3 days by MTT assay; type: cell-based; conditions: chlorocebus sabaeus; method in brief: as §2
Human alphaherpesvirus 2 [8] = test: Antiviral activity against HSV-2 infected in African green monkey Vero cells assessed as inhibition of virus plaque formation after 72 hrs by Giemsa staining based assay; type: functional, organism-based; conditions: Human alphaherpesvirus 2, Vero; method in brief: as §1

| IC50 (Human alphaherpesvirus 2 [2]) [µM] | IC50 (Human alphaherpesvirus 1 [4]) [µM] | IC50 (Human alphaherpesvirus 1 [6]) [µM] | IC50 (Human alphaherpesvirus 2 [8]) [µM] | Structure (SMILES) | selectivity ratio [1] | CC50 [3] [µM] | selectivity ratio [5] | CC50 at 72 h [7] [µM] |
| --- | --- | --- | --- | --- | --- | --- | --- | --- |
| 210 | 210 | – | – | C[C@@H]1CC2=C(C1)[C@@H]([C@@]1(C)C(=O)C[C@H]3[C@@H](C1=O)C3(C)C)[C@H](C)C2=O | 5.8 | 1220 | 5.8 | – |
| – | – | > 303 | > 303 | C/C1=C/[C@]23O[C@H]2[C@H](C)C[C@@H]3C(=O)[C@]2(C)C(=O)CC(C)(C)[C@H]2CC1=O | – | – | – | > 1520 |
| – | – | 180 | 172 | C[C@@H]1CC2=C(C1)[C@@H]([C@@]1(C)C(=O)C[C@H]3[C@@H](C1=O)C3(C)C)[C@@H](C)C2=O | 3.2 | – | 3.4 | 584 |
| – | – | 4.75 | 3.11 | Nc1nc2c(ncn2COCCO)c(=O)[nH]1 [ACYCLOVIR] | – | – | – | – |
